In article PMC4310348 (Drug Design, Development and Therapy, 2015):
Converted amounts (≈) assume the structure as drawn.

Tests used:
[1] = system: Gram-positive mastitis organisms (57); assay: MIC testing; type: cell-based; conditions: all 57 Gram-positive bovine mastitis isolates
Procedure, shortened: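 MICs were run per CLSI guidelines for lipophilic compounds across the pooled bovine mastitis isolates. MIC was the lowest concentration preventing growth, judged visually and by OD600. MIC50 and MIC90 are the lowest concentrations inhibiting 50% and 90% of the whole collection.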

[2] = system: Streptococcus agalactiae (12); assay: MIC testing; type: cell-based
Procedure, shortened: (§1)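 Clinical bovine mastitis isolates from Australian dairy cattle, except MRSA isolates, which came from small-animal infections. Streptococci were speciated by biochemical tests and partial 16S rDNA sequencing. S. aureus was separated from coagulase-negative staphylococci by tube coagulase and latex agglutination. MICs followed CLSI guidelines for lipophilic compounds: lowest concentration preventing growth, judged visually and by OD600. MIC50/MIC90 were collated per species.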

[3] = system: Staphylococcus aureus (20); assay: MIC testing; type: cell-based
Procedure, shortened: as §1

[4] = system: Coagulase-negative staphylococci (14); assay: MIC testing; type: cell-based
Procedure, shortened: as §1

[5] = system: Streptococcus uberis (11); assay: MIC testing; type: cell-based
Procedure, shortened: as §1

MRSA (10) = assay: MIC testing; type: cell-based, methicillin-resistant Staphylococcus aureus
Procedure, shortened: as §1

[6] = Solubility of lasalocid in various solvents and milk; type: physicochemical; conditions: thermodynamic from solid
Procedure, shortened: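 Excess solid test compound was added to each solvent and shaken for 24 hours. Samples were then filtered through 0.45 µm nylon, diluted and quantified by reversed-phase C8 HPLC with UV detection at 308 nm. The mobile phase was methanol:1.5% acetic acid (90:10) at 1.0 mL/min. All measurements were made in triplicate.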

[7] = pH-solubility determination of lasalocid; type: physicochemical
Procedure, shortened: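 pH–solubility used MilliQ water adjusted with NaOH/HCl, or Universal buffer adjusted with 0.2 M NaOH, over pH 1.8–8. The buffer contained boric, citric and phosphoric acids at 0.04 M each. Excess solid was shaken for 24 hours, filtered through 0.45 µm nylon, diluted and quantified by C8 HPLC-UV at 308 nm. Measurements were made in triplicate.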

Milk distribution study = type: in vivo, Lactating Holstein dairy cows; conditions: six doses of 150 or 300 mg at 12-hourly intervals per quarter (IVP 7, IVP 8)
Procedure, shortened: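 Lactating Holstein cows aged 2–10 years had two contralateral quarters challenged intramammarily with S. uberis. After mastitis was detected, quarters received a PVP–lasalocid solid dispersion in Miglyol 812/Aerosil R972 after each milking, six infusions 12-hourly. Milk was sampled at set times, with time 0 at the first dose. Samples of 100 µL were extracted with 900 µL methanol, centrifuged and analysed by C8 HPLC-UV at 308 nm.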

`CC[C@@H](C(=O)[C@@H](C)[C@@H](O)[C@H](C)CCc1ccc(C)c(O)c1C(=O)O)[C@H]1O[C@](CC)([C@H]2CC[C@](O)(CC)[C@H](C)O2)C[C@@H]1C` [lasalocid] gave an MIC50 [1] of 2 µg/mL (≈ 3.39 µM), an MIC90 [1] of 4 µg/mL (≈ 6.77 µM) and an MIC50 ([2]; Streptococcus agalactiae) of 2 µg/mL (≈ 3.39 µM). It also gave an MIC90 ([2]; Streptococcus agalactiae) of 4 µg/mL (≈ 6.77 µM), an MIC range ([2]; n=12 isolates) of 2 to 4 µg/mL and an MIC50 ([3]; Staphylococcus aureus) of 1 µg/mL (≈ 1.69 µM). For the same compound, the MIC90 ([3]; Staphylococcus aureus) was 1 µg/mL (≈ 1.69 µM), the MIC range ([3]; n=20 isolates) was 0.5 to 1 µg/mL and the MIC50 [4] was 1 µg/mL (≈ 1.69 µM). It also gave an MIC90 [4] of 2 µg/mL (≈ 3.39 µM), an MIC range ([4]; n=14 isolates) of 0.5 to 2 µg/mL and an MIC50 ([5]; Streptococcus uberis) of 0.5 µg/mL (≈ 0.846 µM). It also gave an MIC90 ([5]; Streptococcus uberis) of 0.5 µg/mL (≈ 0.846 µM), an MIC range ([5]; n=11 isolates) of 0.5 to 1 µg/mL and an MIC50 (MRSA (10); Staphylococcus aureus, MRSA) of 0.5 µg/mL (≈ 0.846 µM). The MIC90 (MRSA (10); Staphylococcus aureus, MRSA) was 0.5 µg/mL (≈ 0.846 µM), the MIC range (MRSA (10); n=10 isolates from small animals) was 0.25 to 0.5 µg/mL and the solubility at 24 h ([6]; DMSO, organic solvent or mixture) was 298000 ± 42400 µg/mL (≈ 504000 µM). It also gave a solubility at 24 h ([6]; MilliQ water, water) of 750 ± 100 µg/mL (≈ 1270 µM), a solubility at 24 h ([6]; methanol, organic solvent or mixture) of 84700 ± 1630 µg/mL (≈ 143000 µM) and a solubility at 24 h ([6]; milk, plasma or biological fluid) of 438 ± 13.1 µg/mL (≈ 741 µM). The “Solubility at pH 1.8” value ([7]; MilliQ water with NaOH and HCl for pH adjustment) was “non-detectable”, the “Solubility at pH 1.8” value ([7]; Universal buffer) was “nondetectable” and the solubility at 24 h ([7]; Universal buffer, pH 8, aqueous buffer, thermodynamic from solid) was 9.66 ± 0.04 µg/mL (≈ 16.4 µM). The “Time after the first dose until which high milk concentration was maintained” value (Milk distribution study) was 72 h, the “Time after the first treatment by which residues in milk were not detectable” value (Milk distribution study) was ≤ 144 h and the “Time of peak lasalocid concentration in milk after the first dose” value (Milk distribution study) was 24 h.
